Laboratory results reported in ChEMBL document CHEMBL1759946, “Proflavine derivatives as fluorescent imaging agents of amyloid deposits” (Bioorg Med Chem Lett, 2011).
Active and inactive are the calls of the source. No cut-off for these calls is given here.

System: not listed separately
Test: Induction of amyloid beta 40 fibril disassembly at 1:2 compound:amyloid-beta ratio
Outline: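 Fresh preformed Aβ40 fibrils were incubated at 37 °C with compound at a compound/Aβ ratio of 1/2. Disassembly was followed by the change in thioflavin T fluorescence.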
COc1cc(/C=C/C(=O)CC(=O)/C=C/c2ccc(O)c(OC)c2)ccc1O showed an Activity of 90%.
With O=C(O)CCCCC1CCSS1 (centres undefined) the Activity was 60%.

System: not listed separately
Test: Inhibition of amyloid beta (1 to 40) fibril formation at 10 uM after 8 days by thioflavin T fluorescent dye assay
For C#CCNC(=O)CCCCC1CCSS1 (racemic), the inhibition was “inactive”.
For COc1ccc2c(c1)CN1c3ccc(OC)cc3CN2C1CCCCCCCN=[N+]=[N-], the inhibition was “inactive”.

System: not listed separately
Test: Inhibition of amyloid beta (1 to 40) fibril formation at 10 uM after 8 days by thioflavin T fluorescent dye assay
Outline: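 Compound at 10 µM was co-incubated for eight days with Aβ40 (50 µM) in the presence of thioflavin T. Dye fluorescence was read at 485 nm and expressed as percent of the control assay with Aβ40 alone.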
In the case of CC(=O)Nc1ccc2cc3ccc(NC(=O)CN=[N+]=[N-])cc3nc2c1, the inhibition is reported as 50%.
In the case of COc1cc(/C=C/C(=O)CC(=O)/C=C/c2ccc(O)c(OC)c2)ccc1O, the inhibition is reported as 80%.
CC(=O)Nc1ccc2cc3ccc(NC(=O)CCN)cc3nc2c1 gave an inhibition of 50%.
Work on CC(=O)Nc1ccc2cc3ccc(NC(=O)Cn4cc(CNC(=O)CCCCC5CCSS5)nn4)cc3nc2c1 (centres undefined) yielded an inhibition of 50%.
C#CCNCCC(=O)Nc1ccc2cc3ccc(NC(C)=O)cc3nc2c1 showed an inhibition of 50%.
For CC(=O)Nc1ccc2cc3ccc(NC(=O)CCNC(=O)CCCCC4CCSS4)cc3nc2c1 (centres undefined), the inhibition was 50%.
COc1ccc2c(c1)CN1c3ccc(OC)cc3CN2C1CCCCCCCn1cc(CNCCC(=O)Nc2ccc3cc4ccc(NC(C)=O)cc4nc3c2)nn1 showed an inhibition of 50%.
Molecule COc1ccc2c(c1)CN1c3ccc(OC)cc3CN2C1CCCCCCCn1cc(COC(=O)Nc2ccc3cc4ccc(NC(C)=O)cc4nc3c2)nn1 has an inhibition of 50%.
With C#CCOC(=O)Nc1ccc2cc3ccc(NC(C)=O)cc3nc2c1 the inhibition was “Active”.

Species on record: Mus musculus
Test: Binding affinity to beta amyloid plaque in triple transgenic alzheimer disease mouse model hippocampus at 100 uM after 90 mins by fluorescence microscopy
Format: tissue-based
Outline: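 Plaque labeling was read from the compound's native fluorescence with fluorescein optics. Plaques were confirmed by thioflavin S staining of adjacent sections. Controls were age-matched wild-type sections, untreated sections and DAPI counterstain.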
In the case of COc1ccc2c(c1)CN1c3ccc(OC)cc3CN2C1CCCCCCCn1cc(CNCCC(=O)Nc2ccc3cc4ccc(NC(C)=O)cc4nc3c2)nn1, the Activity is reported as “Active”.
